Test results as given in ChEMBL document CHEMBL5143669, “Stapled peptides as scaffolds for developing radiotracers for intracellular targets: Preliminary evaluation of a radioiodinated MDM2-binding stapled peptide in the SJSA-1 osteosarcoma model” (Bioorg Med Chem Lett, 2022).

Columns and labels:
[1] = Biodistribution in Urinary bladder of athymic mouse xenografted with human SJSA-1 cells at 166.5 kBq, iv after 24 hrs by automated gamma counting method; format: ADME, organism-based; details: in vivo
Method in brief: (§1)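 Athymic mice bearing flank SJSA-1 xenografts received 125I-SIB-labeled peptide (166.5 kBq, 100 μL) by tail vein; groups of five per time point. Tumor, blood and organs were taken at 0.5–24 h and counted by gamma counter; values expressed as %ID/g.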

[2] = Biodistribution in Liver of athymic mouse xenografted with human SJSA-1 cells at 166.5 kBq, iv after 6 hrs by automated gamma counting method; format: ADME, organism-based; details: in vivo
Method in brief: (§2)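 125I-labeled peptide (166.5 kBq in 100 μL) was injected via tail vein into athymic mice bearing flank SJSA-1 xenografts, n = 5 per time point. Tumors, blood and major organs were gamma-counted at 0.5, 2, 6 and 24 h post-injection. Values are %ID/g.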

[3] = Biodistribution in Skin of athymic mouse xenografted with human SJSA-1 cells at 166.5 kBq, iv after 30 mins by automated gamma counting method; format: ADME, organism-based, Skin of body; details: in vivo, 0.5 h; method in brief: as §2
[4] = Biodistribution in Skin of athymic mouse xenografted with human SJSA-1 cells at 166.5 kBq, iv after 24 hrs by automated gamma counting method; format: ADME, organism-based, Skin of body; details: in vivo; method in brief: as §2
[5] = Biodistribution in Bone of athymic mouse xenografted with human SJSA-1 cells at 166.5 kBq, iv after 24 hrs by automated gamma counting method; format: ADME, organism-based, Bone element; details: in vivo; method in brief: as §2
[6] = Biodistribution in Liver of athymic mouse xenografted with human SJSA-1 cells at 166.5 kBq, iv after 30 mins by automated gamma counting method; format: ADME, organism-based; details: in vivo, 0.5 h; method in brief: as §2
[7] = Drug uptake in MDM2-amplified human SJSA-1 cells expressing wild type p53 assessed as initially bound radioactivity incubated for 1 hrs subsequently re-incubating the cells with fresh medium for up to 2 hrs; format: ADME, cell-based; details: sjsa-1, 1 h
Method in brief: (§3)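 SJSA-1 cells were loaded with 125I-labeled peptide for 1 h, then reincubated in fresh medium for 0.5–2 h. Cell-retained activity and cumulative release into the supernatant were expressed as percentage of initially bound activity.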

[8] = Biodistribution in Bone of athymic mouse xenografted with human SJSA-1 cells at 166.5 kBq, iv after 30 mins by automated gamma counting method; format: ADME, organism-based, Bone element; details: in vivo, 0.5 h; method in brief: as §2
[9] = Biodistribution in Stomach of athymic mouse xenografted with human SJSA-1 cells at 166.5 kBq, iv after 2 hrs by automated gamma counting method; format: ADME, organism-based; details: in vivo; method in brief: as §1
[10] = Drug uptake in MDM2-amplified human SJSA-1 cells expressing wild type p53 assessed as initially bound radioactivity incubated for 2 hrs subsequently re-incubating the cells with fresh medium for up to 2 hrs; format: ADME, cell-based; details: sjsa-1, 2 h; method in brief: as §3
[11] = Biodistribution in Tumor of athymic mouse xenografted with human SJSA-1 cells at 166.5 kBq, iv after 30 mins by automated gamma counting method; format: ADME, organism-based, Neoplasm; details: in vivo, 0.5 h; method in brief: as §1
[12] = Biodistribution in Liver of athymic mouse xenografted with human SJSA-1 cells at 166.5 kBq, iv after 2 hrs by automated gamma counting method; format: ADME, organism-based; details: in vivo; method in brief: as §2
[13] = Biodistribution in Blood of athymic mouse xenografted with human SJSA-1 cells at 166.5 kBq, iv after 30 mins by automated gamma counting method; format: ADME, organism-based; details: in vivo, 0.5 h; method in brief: as §2
[14] = Biodistribution in Heart of athymic mouse xenografted with human SJSA-1 cells at 166.5 kBq, iv after 30 mins by automated gamma counting method; format: ADME, organism-based; details: in vivo, 0.5 h; method in brief: as §2
[15] = Biodistribution in Large intestine of athymic mouse xenografted with human SJSA-1 cells at 166.5 kBq, iv after 24 hrs by automated gamma counting method; format: ADME, organism-based; details: in vivo; method in brief: as §2
[16] = Biodistribution in Urinary bladder of athymic mouse xenografted with human SJSA-1 cells at 166.5 kBq, iv after 6 hrs by automated gamma counting method; format: ADME, organism-based; details: in vivo; method in brief: as §1
[17] = Biodistribution in Brain of athymic mouse xenografted with human SJSA-1 cells at 166.5 kBq, iv after 2 hrs by automated gamma counting method; format: ADME, organism-based; details: in vivo; method in brief: as §2
[18] = Biodistribution in Brain of athymic mouse xenografted with human SJSA-1 cells at 166.5 kBq, iv after 6 hrs by automated gamma counting method; format: ADME, organism-based; details: in vivo; method in brief: as §2
[19] = Biodistribution in Tumor of athymic mouse xenografted with human SJSA-1 cells at 166.5 kBq, iv after 2 hrs by automated gamma counting method; format: ADME, organism-based, Neoplasm; details: in vivo; method in brief: as §1
[20] = Biodistribution in Brain of athymic mouse xenografted with human SJSA-1 cells at 166.5 kBq, iv after 24 hrs by automated gamma counting method; format: ADME, organism-based; details: in vivo; method in brief: as §2
[21] = Biodistribution in Blood of athymic mouse xenografted with human SJSA-1 cells at 166.5 kBq, iv after 6 hrs by automated gamma counting method; format: ADME, organism-based; details: in vivo; method in brief: as §2
[22] = Drug uptake in MDM2-amplified human SJSA-1 cells expressing wild type p53 assessed as initially bound radioactivity incubated for 0.5 hrs subsequently re-incubating the cells with fresh medium for up to 2 hrs; format: ADME, cell-based; details: sjsa-1, 0.5 h; method in brief: as §3
[23] = Biodistribution in Kidney of athymic mouse xenografted with human SJSA-1 cells at 166.5 kBq, iv after 6 hrs by automated gamma counting method; format: ADME, organism-based; details: in vivo; method in brief: as §2
[24] = Biodistribution in Thyroid of athymic mouse xenografted with human SJSA-1 cells at 166.5 kBq, iv after 6 hrs by automated gamma counting method; format: ADME, organism-based, Thyroid gland; details: in vivo; method in brief: as §1
[25] = Biodistribution in Muscle of athymic mouse xenografted with human SJSA-1 cells at 166.5 kBq, iv after 24 hrs by automated gamma counting method; format: ADME, organism-based, Muscle tissue; details: in vivo; method in brief: as §2
[26] = Biodistribution in Thyroid of athymic mouse xenografted with human SJSA-1 cells at 166.5 kBq, iv after 2 hrs by automated gamma counting method; format: ADME, organism-based, Thyroid gland; details: in vivo; method in brief: as §1
[27] = Biodistribution in Spleen of athymic mouse xenografted with human SJSA-1 cells at 166.5 kBq, iv after 24 hrs by automated gamma counting method; format: ADME, organism-based; details: in vivo; method in brief: as §2
[28] = Biodistribution in Spleen of athymic mouse xenografted with human SJSA-1 cells at 166.5 kBq, iv after 30 mins by automated gamma counting method; format: ADME, organism-based; details: in vivo, 0.5 h; method in brief: as §2
[29] = Stability in human serum assessed as intact peptide level at 37 degC incubated for 1 hr by RP-HPLC analysis; format: ADME, cell-free; details: read-out: Drug uptake
Method in brief: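 125I-labeled peptide was incubated in human serum at 37 °C for up to 72 h. Aliquots were run by RP-HPLC (RP-18 column, ethanol/0.05 M sodium acetate pH 5.5 gradient, 1 mL/min), and intact peptide was expressed as percentage of injected activity.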

[30] = Biodistribution in Stomach of athymic mouse xenografted with human SJSA-1 cells at 166.5 kBq, iv after 30 mins by automated gamma counting method; format: ADME, organism-based; details: in vivo, 0.5 h; method in brief: as §1
[31] = Biodistribution in Tumor of athymic mouse xenografted with human SJSA-1 cells at 166.5 kBq, iv after 6 hrs by automated gamma counting method; format: ADME, organism-based, Neoplasm; details: in vivo; method in brief: as §1
[32] = Biodistribution in Heart of athymic mouse xenografted with human SJSA-1 cells at 166.5 kBq, iv after 6 hrs by automated gamma counting method; format: ADME, organism-based; details: in vivo; method in brief: as §2
[33] = Biodistribution in Small intestine of athymic mouse xenografted with human SJSA-1 cells at 166.5 kBq, iv after 2 hrs by automated gamma counting method; format: ADME, organism-based; details: in vivo; method in brief: as §2
[34] = Biodistribution in Skin of athymic mouse xenografted with human SJSA-1 cells at 166.5 kBq, iv after 2 hrs by automated gamma counting method; format: ADME, organism-based, Skin of body; details: in vivo; method in brief: as §2
[35] = Biodistribution in Brain of athymic mouse xenografted with human SJSA-1 cells at 166.5 kBq, iv after 30 mins by automated gamma counting method; format: ADME, organism-based; details: in vivo, 0.5 h; method in brief: as §2

Drug uptake [1]: 0.29 % ID/g | Drug uptake [2]: 11.41 % ID/g | Drug uptake [3]: 0.57 % ID/g | Drug uptake [4]: 0.52 % ID/g | Drug uptake [5]: 0.16 % ID/g | Drug uptake [6]: 13.52 % ID/g | Drug uptake [7]: 72.8% | Drug uptake [8]: 0.38 % ID/g | Drug uptake [9]: 0.53 % ID/g | Drug uptake [10]: 62% | Drug uptake [11]: 1.8 % ID/g | Drug uptake [12]: 18.41 % ID/g | Drug uptake [13]: 8.33 % ID/g | Drug uptake [14]: 2.52 % ID/g | Drug uptake [15]: 1.87 % ID/g | Drug uptake [16]: 0.95 % ID/g | Drug uptake [17]: 0.25 % ID/g | Drug uptake [18]: 0.2 % ID/g | Drug uptake [19]: 2.19 % ID/g | Drug uptake [20]: 0.02 % ID/g | Drug uptake [21]: 5.12 % ID/g | Drug uptake [22]: 83.1% | Drug uptake [23]: 2.5 % ID/g | Drug uptake [24]: 1.19 % ID/g | Drug uptake [25]: 0.16 % ID/g | Drug uptake [26]: 1.14 % ID/g | Drug uptake [27]: 0.58 % ID/g | Drug uptake [28]: 1.29 % ID/g | remaining at 1 h [29]: 98.2% | Drug uptake [30]: 0.34 % ID/g | Drug uptake [31]: 2.11 % ID/g | Drug uptake [32]: 2.14 % ID/g | Drug uptake [33]: 2.17 % ID/g | Drug uptake [34]: 0.88 % ID/g | Drug uptake [35]: 0.24 % ID/g
Structure (SMILES): CC(=O)NC(CCCCNC(=O)c1cccc([125I])c1)C(=O)NCCCCCC(=O)N[C@H](C(=O)N[C@@H](CO)C(=O)N[C@@H](Cc1ccccc1)C(=O)N[C@@]1(C)CCCCCC/C=C/CCC[C@@](C)(C(=O)N[C@@H](CCC(=O)O)C(=O)N[C@@H](CC(N)=O)C(=O)N[C@@H](Cc2ccccc2)C(N)=O)NC(=O)[C@H](CC(C)C)NC(=O)[C@H](CC(C)C)NC(=O)[C@H](C)NC(=O)[C@H](Cc2c[nH]c3ccccc23)NC(=O)[C@H](Cc2ccc(O)cc2)NC(=O)[C@H](CCC(=O)O)NC1=O)[C@@H](C)O (stereo not given in full)
